# Test results from ChEMBL document CHEMBL3875148, “Synthesis and biological evaluation of novel alkyl diamine linked bivalent β-carbolines as angiogenesis inhibitors” (Eur J Med Chem, 2016).
# Activity calls are given as the source filed them. The calls are words filed in the database; no cut-off is given here.
# System: not listed separately
# Test: Aqueous solubility of the compound
# Type: physicochemical
# Settings: not given
row,solubility [µg/mL],SMILES
1,> 10000,Cl.c1ccc2c(c1)[nH]c1c(CNCCCCNCc3nccc4c3[nH]c3ccccc34)nccc12

# Species on record: Gallus gallus
# Test: Antiangiogenic activity against 5-day-old chicken egg chorioallantoic membrane at 0.3 to 30 uM/disc incubated for 48 hrs by microscopic analysis
# Type: functional, tissue-based
# Settings: not given
row,SMILES,Activity
1,CCCCn1c2ccccc2c2ccnc(CNCCCCCNCc3nccc4c5ccccc5n(CCCC)c34)c21,Active

# System: EA.hy 926
# Test: Antimigratory activity against human EAhy926 cells assessed as inhibition of VEGF-induced cell migration incubated for 24 hrs by wound healing assay
# Type: functional, cell-based
# Settings: not given
# Summary of the method: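 Wound-healing scratch assay in EA.HY926 endothelial cells with VEGF stimulation. Compound tested across 0.3 to 30, with Endostar as positive control. Migration was compared against untreated cells.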
row,SMILES,inhibition
1,CCCCn1c2ccccc2c2ccnc(CNCCCCCNCc3nccc4c5ccccc5n(CCCC)c34)c21,Dose-dependent effect

# System: not listed separately
# Test: Antiproliferative activity against human EAhy926 cells measured after 48 hrs by MTT assay
# Type: functional, cell-based
# Settings: EA.hy 926, 48 h
row,SMILES,IC50 [µM]
1,Fc1ccc(Cn2c3ccccc3c3ccnc(CNCCCNCc4nccc5c6ccccc6n(Cc6ccc(F)cc6)c45)c32)cc1,8.87
2,COc1ccc(/C=C\c2cc(OC)c(OC)c(OC)c2)cc1OP(=O)(O)O [FOSBRETABULIN],6.4
3,Cn1c2ccccc2c2ccnc(CNCCCCCCNCc3nccc4c5ccccc5n(C)c34)c21,11.5
4,CCn1c2ccccc2c2ccnc(CNCCCNCc3nccc4c5ccccc5n(CC)c34)c21,7.77
5,Cn1c2ccccc2c2ccnc(CNCCCCNCc3nccc4c5ccccc5n(C)c34)c21,17
6,c1ccc(CCCn2c3ccccc3c3ccnc(CNCCCNCc4nccc5c6ccccc6n(CCCc6ccccc6)c45)c32)cc1,9.35
7,CC(C)n1c2ccccc2c2ccnc(CNCCCCCCNCc3nccc4c5ccccc5n(C(C)C)c34)c21,8.56
8,CCCCCCCCn1c2ccccc2c2ccnc(CNCCCCNCc3nccc4c5ccccc5n(CCCCCCCC)c34)c21,9.33
9,c1ccc(CCCn2c3ccccc3c3ccnc(CNCCCCCCNCc4nccc5c6ccccc6n(CCCc6ccccc6)c45)c32)cc1,3.22
10,CCCCn1c2ccccc2c2ccnc(CNCCCCNCc3nccc4c5ccccc5n(CCCC)c34)c21,4.37
11,Fc1ccc(Cn2c3ccccc3c3ccnc(CNCCCCNCc4nccc5c6ccccc6n(Cc6ccc(F)cc6)c45)c32)cc1,4.96
12,CCCCCCn1c2ccccc2c2ccnc(CNCCCCCNCc3nccc4c5ccccc5n(CCCCCC)c34)c21,5.16
13,CCCCn1c2ccccc2c2ccnc(CNCCCCCCNCc3nccc4c5ccccc5n(CCCC)c34)c21,2.92
14,CC(C)Cn1c2ccccc2c2ccnc(CNCCCCCCNCc3nccc4c5ccccc5n(CC(C)C)c34)c21,5.55
15,c1ccc(CCCn2c3ccccc3c3ccnc(CNCCCCNCc4nccc5c6ccccc6n(CCCc6ccccc6)c45)c32)cc1,4.78
16,c1ccc(Cn2c3ccccc3c3ccnc(CNCCCCCCNCc4nccc5c6ccccc6n(Cc6ccccc6)c45)c32)cc1,3.81
17,Cl.c1ccc2c(c1)[nH]c1c(CNCCCCNCc3nccc4c3[nH]c3ccccc34)nccc12,25.8
18,CC(C)Cn1c2ccccc2c2ccnc(CNCCCCNCc3nccc4c5ccccc5n(CC(C)C)c34)c21,8.06
19,Clc1cccc(Cn2c3ccccc3c3ccnc(CNCCCCCNCc4nccc5c6ccccc6n(Cc6cccc(Cl)c6)c45)c32)c1,4.69
20,c1ccc2c(c1)[nH]c1c(CNCCCCCNCc3nccc4c3[nH]c3ccccc34)nccc12,14.5
21,CCCCCCn1c2ccccc2c2ccnc(CNCCCCCCNCc3nccc4c5ccccc5n(CCCCCC)c34)c21,8.2
22,CCCCCCn1c2ccccc2c2ccnc(CNCCCCNCc3nccc4c5ccccc5n(CCCCCC)c34)c21,8.93
23,CCCCn1c2ccccc2c2ccnc(CNCCCCCNCc3nccc4c5ccccc5n(CCCC)c34)c21,2.16
24,CCn1c2ccccc2c2ccnc(CNCCCCNCc3nccc4c5ccccc5n(CC)c34)c21,5.36
25,c1ccc(CCCn2c3ccccc3c3ccnc(CNCCCCCNCc4nccc5c6ccccc6n(CCCc6ccccc6)c45)c32)cc1,2.76
26,c1ccc(Cn2c3ccccc3c3ccnc(CNCCCNCc4nccc5c6ccccc6n(Cc6ccccc6)c45)c32)cc1,8.89
27,CCCCn1c2ccccc2c2ccnc(CNCCCNCc3nccc4c5ccccc5n(CCCC)c34)c21,8.39
28,CCCCCCn1c2ccccc2c2ccnc(CNCCCNCc3nccc4c5ccccc5n(CCCCCC)c34)c21,9.23
29,CCCCCCCCn1c2ccccc2c2ccnc(CNCCCCCNCc3nccc4c5ccccc5n(CCCCCCCC)c34)c21,8

# System: EA.hy 926
# Test: Antiangiogenic activity against human EAhy926 cells assessed as inhibition of VEGF-induced capillary-like tube formation measured after 24 hrs by phase contrast microscopic analysis
# Type: functional, cell-based
# Settings: not given
# Summary of the method: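 EA.HY926 cells were plated on Matrigel-coated wells and treated for 24 h at 0.3–30. Capillary-like tubules with multicentric junctions were scored by imaging against compound-free controls.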
row,SMILES,inhibition
1,CCCCn1c2ccccc2c2ccnc(CNCCCCCNCc3nccc4c5ccccc5n(CCCC)c34)c21,Dose-dependent effect
